According to ChEMBL document CHEMBL3774321, “Systematic diversification of benzylidene heterocycles yields novel inhibitor scaffolds selective for Dyrk1A, Clk1 and CK2” (Eur J Med Chem, 2016):

Legend:
[1] = target: Mitogen-activated protein kinase kinase kinase 9 (Homo sapiens) (UniProt P80192); assay: Inhibition of recombinant human GST-tagged MAP3K9 expressed in baculovirus expression system at 1 uM by lantha screen kinase binding assay relative to control
Procedure, shortened: (§1)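 Binding-displacement format: the compound competes with an Alexa Fluor-conjugated tracer for binding to the kinase ATP site, rather than a peptide phosphorylation read-out.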

[2] = target: Proto-oncogene tyrosine-protein kinase ROS (Homo sapiens) (UniProt P08922); assay: Inhibition of recombinant human GST-tagged ROS1 expressed in baculovirus expression system at 1 uM by lantha screen kinase binding assay relative to control; procedure, shortened: as §1
Chain of Proto-oncogene tyrosine-protein kinase ROS (Homo sapiens) (P08922 whole entry): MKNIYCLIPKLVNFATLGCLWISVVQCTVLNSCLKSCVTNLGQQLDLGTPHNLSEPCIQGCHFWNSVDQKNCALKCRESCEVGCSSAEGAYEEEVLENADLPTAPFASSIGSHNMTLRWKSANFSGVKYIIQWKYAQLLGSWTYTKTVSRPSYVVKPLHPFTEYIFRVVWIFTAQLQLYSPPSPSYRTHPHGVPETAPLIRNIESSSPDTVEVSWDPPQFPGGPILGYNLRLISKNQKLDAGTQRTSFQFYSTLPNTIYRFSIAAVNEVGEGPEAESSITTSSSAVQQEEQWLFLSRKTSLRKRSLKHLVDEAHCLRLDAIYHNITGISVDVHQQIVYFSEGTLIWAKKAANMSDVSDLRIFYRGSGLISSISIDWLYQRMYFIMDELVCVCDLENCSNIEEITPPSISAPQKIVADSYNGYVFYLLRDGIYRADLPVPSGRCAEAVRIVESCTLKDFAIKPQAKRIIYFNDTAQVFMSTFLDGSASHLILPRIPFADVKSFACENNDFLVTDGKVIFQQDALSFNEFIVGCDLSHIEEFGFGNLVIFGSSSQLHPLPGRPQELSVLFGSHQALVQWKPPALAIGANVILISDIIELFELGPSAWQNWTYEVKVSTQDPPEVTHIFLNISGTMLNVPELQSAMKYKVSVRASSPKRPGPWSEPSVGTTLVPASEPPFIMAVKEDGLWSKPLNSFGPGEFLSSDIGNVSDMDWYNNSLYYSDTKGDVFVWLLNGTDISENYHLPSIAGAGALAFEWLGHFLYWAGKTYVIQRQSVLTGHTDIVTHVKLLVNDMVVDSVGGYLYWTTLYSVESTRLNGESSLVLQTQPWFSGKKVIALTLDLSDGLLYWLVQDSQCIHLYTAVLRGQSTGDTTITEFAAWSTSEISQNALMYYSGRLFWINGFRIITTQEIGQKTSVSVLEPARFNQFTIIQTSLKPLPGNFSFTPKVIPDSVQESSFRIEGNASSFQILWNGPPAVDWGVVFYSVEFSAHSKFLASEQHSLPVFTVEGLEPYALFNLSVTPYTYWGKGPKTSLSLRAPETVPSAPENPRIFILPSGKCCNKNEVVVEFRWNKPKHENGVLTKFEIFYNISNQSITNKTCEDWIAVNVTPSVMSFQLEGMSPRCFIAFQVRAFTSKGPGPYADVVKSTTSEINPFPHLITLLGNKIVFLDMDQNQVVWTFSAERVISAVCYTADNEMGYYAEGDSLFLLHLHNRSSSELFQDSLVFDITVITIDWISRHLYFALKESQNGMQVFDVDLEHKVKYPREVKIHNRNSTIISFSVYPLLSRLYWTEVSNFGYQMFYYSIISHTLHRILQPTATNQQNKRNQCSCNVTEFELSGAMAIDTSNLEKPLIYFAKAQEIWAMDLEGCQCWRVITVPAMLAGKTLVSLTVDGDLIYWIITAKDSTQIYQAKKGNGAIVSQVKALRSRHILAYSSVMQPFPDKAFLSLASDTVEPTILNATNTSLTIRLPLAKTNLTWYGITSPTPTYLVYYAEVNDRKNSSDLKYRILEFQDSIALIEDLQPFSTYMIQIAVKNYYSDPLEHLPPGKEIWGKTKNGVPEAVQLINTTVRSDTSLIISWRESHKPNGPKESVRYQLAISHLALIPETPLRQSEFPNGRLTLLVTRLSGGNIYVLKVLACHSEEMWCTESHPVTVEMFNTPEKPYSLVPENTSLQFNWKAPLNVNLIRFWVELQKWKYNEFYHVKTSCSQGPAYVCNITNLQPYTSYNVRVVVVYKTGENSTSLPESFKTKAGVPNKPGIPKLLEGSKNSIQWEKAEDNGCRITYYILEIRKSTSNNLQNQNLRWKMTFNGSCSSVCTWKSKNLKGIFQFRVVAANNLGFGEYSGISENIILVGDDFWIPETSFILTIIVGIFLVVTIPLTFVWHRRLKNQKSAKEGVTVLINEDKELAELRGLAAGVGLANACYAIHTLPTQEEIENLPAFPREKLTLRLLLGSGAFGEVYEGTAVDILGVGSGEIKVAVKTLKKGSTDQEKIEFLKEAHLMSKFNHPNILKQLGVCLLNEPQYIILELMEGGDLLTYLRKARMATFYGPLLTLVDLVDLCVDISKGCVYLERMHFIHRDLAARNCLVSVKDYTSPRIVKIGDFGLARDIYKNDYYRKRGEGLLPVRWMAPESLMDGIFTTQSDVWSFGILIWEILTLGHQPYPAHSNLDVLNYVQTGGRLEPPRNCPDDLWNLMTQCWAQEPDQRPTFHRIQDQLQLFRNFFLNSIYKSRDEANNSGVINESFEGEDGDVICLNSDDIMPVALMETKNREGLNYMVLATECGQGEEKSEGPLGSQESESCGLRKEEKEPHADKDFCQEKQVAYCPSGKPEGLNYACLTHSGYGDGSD

Chain of Mitogen-activated protein kinase kinase kinase 9 (Homo sapiens) (P80192 whole entry, looked up): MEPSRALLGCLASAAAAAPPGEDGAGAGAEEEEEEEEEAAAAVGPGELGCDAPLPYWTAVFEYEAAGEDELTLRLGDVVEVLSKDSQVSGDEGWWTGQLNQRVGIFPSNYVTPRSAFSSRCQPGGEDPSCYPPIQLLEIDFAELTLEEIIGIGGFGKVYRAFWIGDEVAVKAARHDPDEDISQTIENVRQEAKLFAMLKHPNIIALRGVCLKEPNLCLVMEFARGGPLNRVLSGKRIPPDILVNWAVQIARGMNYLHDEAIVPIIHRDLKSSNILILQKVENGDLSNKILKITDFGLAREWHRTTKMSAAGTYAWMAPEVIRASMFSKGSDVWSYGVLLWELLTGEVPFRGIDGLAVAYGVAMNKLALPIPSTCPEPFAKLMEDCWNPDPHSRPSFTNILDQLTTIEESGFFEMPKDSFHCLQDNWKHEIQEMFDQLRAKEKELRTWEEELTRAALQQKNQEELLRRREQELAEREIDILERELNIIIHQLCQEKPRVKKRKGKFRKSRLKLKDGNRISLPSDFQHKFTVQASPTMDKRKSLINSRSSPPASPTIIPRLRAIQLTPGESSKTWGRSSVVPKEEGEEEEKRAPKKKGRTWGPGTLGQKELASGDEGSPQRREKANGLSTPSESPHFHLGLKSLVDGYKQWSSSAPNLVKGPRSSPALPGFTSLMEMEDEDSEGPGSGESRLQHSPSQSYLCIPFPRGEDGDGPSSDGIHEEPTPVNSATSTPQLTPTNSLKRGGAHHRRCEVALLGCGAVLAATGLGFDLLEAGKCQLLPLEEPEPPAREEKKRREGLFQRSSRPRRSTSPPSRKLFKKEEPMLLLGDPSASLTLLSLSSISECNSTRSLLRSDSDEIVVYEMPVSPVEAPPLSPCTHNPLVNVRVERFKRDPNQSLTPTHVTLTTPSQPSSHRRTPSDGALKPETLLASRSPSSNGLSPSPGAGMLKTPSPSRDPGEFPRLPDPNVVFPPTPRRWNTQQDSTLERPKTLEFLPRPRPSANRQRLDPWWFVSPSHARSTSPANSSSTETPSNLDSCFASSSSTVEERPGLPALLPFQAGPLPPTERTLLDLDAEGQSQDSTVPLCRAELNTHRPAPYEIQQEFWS

**Q.** Which inhibition [1] does the source give for O=C1NC(=S)S/C1=C\c1ccc2ncccc2c1 here?
**A.** 2%

**Q.** And the inhibition [2]?
**A.** 5%
